# Reference: ChEMBL document CHEMBL1121917, “Structure--activity relationships in a broad-spectrum anthelmintic series. Acid chloride phenylhydrazones. 1. Aryl substitutions and chloride variations” (1981)
# How the values were obtained:
# Mus musculus [1] = species on record: Mus musculus; test: Percent clearance of Nematospiroides dubius from mouse after oral treatment of 0.47 mg/mouse/day; type: functional
# In short: (§1)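 Mice naturally carrying Syphacia obvelata were experimentally infected with Nematospiroides dubius and Hymenolepis nana, then grouped after a 2-week prepatency. Finely ground compound was suspended in aqueous 0.10% carboxymethylcellulose, 0.04% polysorbate 80 and 0.0042% polyparaben, and 0.1 mL was given orally by cannula once daily for 4 days to five mice. Necropsy followed 2 days later, scoring presence or absence of each parasite. Control clearance was subtracted from the treated clearance.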
# Mus musculus [2] = species on record: Mus musculus; test: Percent clearance of Hymenolepis nana from mouse after oral treatment of 0.47 mg/mouse/day; type: functional; in short: as §1
# Canis familiaris [3] = species on record: Canis familiaris; test: Percent reduction in Uncinaria eggs per gram, after treatment with 200 mg/dog dose of compound in a single treatment; type: functional, Canis lupus familiaris, Egg
# In short: (§2)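 Dogs naturally infected with Toxascaris leonina were experimentally infected with mixed Ancylostoma caninum and Uncinaria stenocephala larvae. Finely ground compound was given orally in gelatin capsules. Three egg count determinations were made before and three after treatment in each experiment.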
# Canis familiaris [4] = species on record: Canis familiaris; test: Percent reduction in Uncinaria eggs per gram, after treatment with 250 mg/dog dose of compound in a single treatment; type: functional, Canis lupus familiaris, Egg
# Canis familiaris [5] = species on record: Canis familiaris; test: Percent reduction in Uncinaria eggs per gram, after treatment with 275 mg/dog dose of compound in a single treatment; type: functional, Canis lupus familiaris, Egg
# Canis familiaris [6] = species on record: Canis familiaris; test: Percent reduction in Ancylostoma eggs per gram, after treatment with 200 mg/dog dose of compound in a single treatment; type: functional, Canis lupus familiaris, Egg
# In short: (§3)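 Dogs naturally infected with Toxascaris leonina were experimentally infected with mixed Ancylostoma caninum and Uncinaria stenocephala larvae. Finely ground compound was given orally in gelatin capsules. Fecal egg counts were taken three times before and three times after treatment, and activity was taken as the fall in egg counts.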
# Canis familiaris [7] = species on record: Canis familiaris; test: Percent reduction in Ancylostoma eggs per gram, after treatment with 250 mg/dog dose of compound in a single treatment; type: functional, Canis lupus familiaris, Egg; in short: as §3
# Canis familiaris [8] = species on record: Canis familiaris; test: Percent reduction in Ancylostoma eggs per gram, after treatment with 275 mg/dog dose of compound in a single treatment; type: functional, Canis lupus familiaris, Egg; in short: as §3
# Canis familiaris [9] = species on record: Canis familiaris; test: Percent reduction in Toxascaris eggs per gram, after treatment with 200 mg/dog dose of compound in a single treatment; type: functional, Canis lupus familiaris, Egg; in short: as §2
# Canis familiaris [10] = species on record: Canis familiaris; test: Percent reduction in Trichuris eggs per gram, after treatment with 200 mg/dog dose of compound in a single treatment; type: functional, Canis lupus familiaris, Egg
# Mus musculus [11] = species on record: Mus musculus; test: Percent clearance of Nematospiroides dubius from mouse oral treatment of 0.25 mg/mouse/day of compound; type: functional; in short: as §1
# Mus musculus [12] = species on record: Mus musculus; test: Percent clearance of Syphacaia obvelata from mouse after oral treatment of 0.25 mg/mouse/day of compound; type: functional; in short: as §1
# Ovis aries [13] = test: Percent reduction in Trichostrongylus eggs per gram, after treatment with 200 mg/kg dose of compound in sheep perorally; type: functional, Egg; conditions: route oral
# Ovis aries [14] = test: Percent reduction in Trichostrongylus eggs per gram, after treatment with 300 mg/kg dose of compound in sheep perorally; type: functional, Egg; conditions: route oral
# Ovis aries [15] = test: Percent reduction in Trichostrongylus eggs per gram, after treatment with 400 mg/kg dose of compound in sheep perorally; type: functional, Egg; conditions: route oral
# Ovis aries [16] = test: Percent reduction in Trichuris eggs per gram, after treatment with 100 mg/kg dose of compound in sheep perorally; type: functional, Egg; conditions: route oral
# Ovis aries [17] = test: Percent reduction in Trichuris eggs per gram, after treatment with 150 mg/kg dose of compound in sheep perorally; type: functional, Egg; conditions: route oral
# Ovis aries [18] = test: Percent reduction in Trichuris eggs per gram, after treatment with 200 mg/kg dose of compound in sheep perorally; type: functional, Egg; conditions: route oral
# Ovis aries [19] = test: Percent reduction in Trichuris eggs per gram, after treatment with 300 mg/kg dose of compound in sheep perorally; type: functional, Egg; conditions: route oral
# Ovis aries [20] = test: Percent reduction in Trichuris eggs per gram, after treatment with 400 mg/kg dose of compound in sheep perorally; type: functional, Egg; conditions: route oral
# Ovis aries [21] = test: Percent reduction in Haemonchus eggs per gram, after treatment with 100 mg/kg dose of compound in sheep perorally; type: functional, Egg; conditions: route oral
# In short: (§4)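 Naturally parasitized lambs received compound orally, either as the aqueous suspension by stomach tube or as finely ground powder in gelatin capsules by balling gun. Activity was judged by the clinical test method, as a significant decrease in posttreatment helminth egg counts.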
# Ovis aries [22] = test: Percent reduction in Haemonchus eggs per gram, after treatment with 150 mg/kg dose of compound in sheep perorally; type: functional, Egg; conditions: route oral; in short: as §4
# Ovis aries [23] = test: Percent reduction in Haemonchus eggs per gram, after treatment with 200 mg/kg dose of compound in sheep perorally; type: functional, Egg; conditions: route oral
# In short: (§5)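 Naturally parasitized lambs were dosed orally at the stated mg/kg. Dosing was either as a suspension of finely ground compound by stomach tube, or as ground compound weighed into gelatin capsules and given by balling gun. Activity was scored by the clinical test method: the decrease in posttreatment helminth eggs per gram.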
# Ovis aries [24] = test: Percent reduction in Haemonchus eggs per gram, after treatment with 300 mg/kg dose of compound in sheep perorally; type: functional, Egg; conditions: route oral; in short: as §5
# Ovis aries [25] = test: Percent reduction in Nematodirus eggs per gram, after treatment with 300 mg/kg dose of compound in sheep perorally; type: functional, Egg; conditions: route oral; in short: as §5
# Ovis aries [26] = test: Percent reduction in Nematodirus eggs per gram, after treatment with 400 mg/kg dose of compound in sheep perorally; type: functional, Egg; conditions: route oral; in short: as §5
# Ovis aries [27] = test: Percent reduction in Oesophagostomum eggs per gram, after treatment with 100 mg/kg dose of compound in sheep perorally; type: functional, Egg; conditions: route oral; in short: as §5
# Ovis aries [28] = test: Percent reduction in Oesophagostomum eggs per gram, after treatment with 150 mg/kg dose of compound in sheep perorally; type: functional, Egg; conditions: route oral; in short: as §5
# Ovis aries [29] = test: Percent reduction in Oesophagostomum eggs per gram, after treatment with 200 mg/kg dose of compound in sheep perorally; type: functional, Egg; conditions: route oral; in short: as §5
# Ovis aries [30] = test: Percent reduction in Strongyloides eggs per gram, after treatment with 200 mg/kg dose of compound in sheep perorally; type: functional, Egg; conditions: route oral
# In short: (§6)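 Naturally parasitized lambs, dosed orally either with a suspension by stomach tube or with finely ground compound in gelatin capsules by balling gun. Activity was scored by the clinical test method, meaning a significant fall in helminth egg counts after treatment.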
# Ovis aries [31] = test: Percent reduction in Haemonchus eggs per gram, after treatment with 400 mg/kg dose of compound in sheep perorally; type: functional, Egg; conditions: route oral; in short: as §5
# Ovis aries [32] = test: Percent reduction in Moniezia eggs per gram, after treatment with 150 mg/kg dose of compound in sheep perorally; type: functional, Egg; conditions: route oral; in short: as §5
# Ovis aries [33] = test: Percent reduction in Strongyloides eggs per gram, after treatment with 300 mg/kg dose of compound in sheep perorally; type: functional, Egg; conditions: route oral; in short: as §6
# Ovis aries [34] = test: Percent reduction in Strongyloides eggs per gram, after treatment with 400 mg/kg dose of compound in sheep perorally; type: functional, Egg; conditions: route oral; in short: as §6
# Ovis aries [35] = test: Percent reduction in Ostertagia eggs per gram, after treatment with 400 mg/kg dose of compound in sheep perorally; type: functional, Egg; conditions: route oral; in short: as §6
# Ovis aries [36] = test: Percent reduction in Trichostrongylus eggs per gram, after treatment with 100 mg/kg dose of compound in sheep perorally; type: functional, Egg; conditions: route oral
# In short: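 Lambs naturally parasitized with helminths. Finely ground compound was given orally, either as an aqueous suspension by stomach tube or weighed into gelatin capsules given by balling gun. Activity was assessed by the clinical test method: the reduction in helminth egg counts after treatment.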
# Ovis aries [37] = test: Percent reduction in Nematodirus eggs per gram, after treatment with 100 mg/kg dose of compound in sheep perorally; type: functional, Egg; conditions: route oral; in short: as §5
# Ovis aries [38] = test: Percent reduction in Nematodirus eggs per gram, after treatment with 150 mg/kg dose of compound in sheep perorally; type: functional, Egg; conditions: route oral; in short: as §5
# Ovis aries [39] = test: Percent reduction in Nematodirus eggs per gram, after treatment with 200 mg/kg dose of compound in sheep perorally; type: functional, Egg; conditions: route oral; in short: as §5
# Ovis aries [40] = test: Percent reduction in Ostertagia eggs per gram, after treatment with 100 mg/kg dose of compound in sheep perorally; type: functional, Egg; conditions: route oral; in short: as §5
# Ovis aries [41] = test: Percent reduction in Ostertagia eggs per gram, after treatment with 150 mg/kg dose of compound in sheep perorally; type: functional, Egg; conditions: route oral; in short: as §5
# Ovis aries [42] = test: Percent reduction in Ostertagia eggs per gram, after treatment with 200 mg/kg dose of compound in sheep perorally; type: functional, Egg; conditions: route oral; in short: as §6
# Ovis aries [43] = test: Percent reduction in Ostertagia eggs per gram, after treatment with 300 mg/kg dose of compound in sheep perorally; type: functional, Egg; conditions: route oral; in short: as §6
# Ovis aries [44] = test: Percent reduction in Cooperia eggs per gram, after treatment with 100 mg/kg dose of compound in sheep perorally; type: functional, Egg; conditions: route oral; in short: as §4
# Ovis aries [45] = test: Percent reduction in Strongyloides eggs per gram, after treatment with 100 mg/kg dose of compound in sheep perorally; type: functional, Egg; conditions: route oral; in short: as §6
# Ovis aries [46] = test: Percent reduction in Strongyloides eggs per gram, after treatment with 150 mg/kg dose of compound in sheep perorally; type: functional, Egg; conditions: route oral; in short: as §6
# Ovis aries [47] = test: Percent reduction in Trichostrongylus eggs per gram, after treatment with 150 mg/kg dose of compound in sheep perorally; type: functional, Egg; conditions: route oral
# Ovis aries [48] = test: Percent reduction in Oesophagostomum eggs per gram, after treatment with 300 mg/kg dose of compound in sheep perorally; type: functional, Egg; conditions: route oral; in short: as §5
smiles,measurement,setting,value
Cl/C(=N\Nc1ccccc1)c1ccc(Br)cc1,Parasite_Clearance,Mus musculus [1],100%
same,Parasite_Clearance,Mus musculus [2],100%
Cc1ccc(/C(Cl)=N/Nc2ccccc2)cc1,Reduction,Canis familiaris [3],100%
same,Reduction,Canis familiaris [4],100%
same,Reduction,Canis familiaris [5],99.8%
same,Reduction,Canis familiaris [6],100%
same,Reduction,Canis familiaris [7],100%
same,Reduction,Canis familiaris [8],100%
same,Reduction,Canis familiaris [9],100%
same,Reduction,Canis familiaris [10],100%
same,Parasite_Clearance,Mus musculus [11],20%
same,Parasite_Clearance,Mus musculus [12],100%
same,Reduction,Ovis aries [13],100%
same,Reduction,Ovis aries [14],100%
same,Reduction,Ovis aries [15],100%
same,Reduction,Ovis aries [16],29%
same,Reduction,Ovis aries [17],25%
same,Reduction,Ovis aries [18],0%
same,Reduction,Ovis aries [19],0%
same,Reduction,Ovis aries [20],0%
same,Reduction,Ovis aries [21],84%
same,Reduction,Ovis aries [22],100%
same,Reduction,Ovis aries [23],100%
same,Reduction,Ovis aries [24],100%
same,Reduction,Ovis aries [25],100%
same,Reduction,Ovis aries [26],100%
same,Reduction,Ovis aries [27],100%
same,Reduction,Ovis aries [28],79%
same,Reduction,Ovis aries [29],100%
same,Reduction,Ovis aries [30],37%
same,Reduction,Ovis aries [31],100%
same,Reduction,Ovis aries [32],100%
same,Reduction,Ovis aries [33],100%
same,Reduction,Ovis aries [34],100%
same,Reduction,Ovis aries [35],100%
same,Reduction,Ovis aries [36],73%
same,Reduction,Ovis aries [37],100%
same,Reduction,Ovis aries [38],100%
same,Reduction,Ovis aries [39],100%
same,Reduction,Ovis aries [40],96%
same,Reduction,Ovis aries [41],100%
same,Reduction,Ovis aries [42],100%
same,Reduction,Ovis aries [43],100%
same,Reduction,Ovis aries [44],100%
same,Reduction,Ovis aries [45],99%
same,Reduction,Ovis aries [46],100%
same,Reduction,Ovis aries [47],98%
same,Reduction,Ovis aries [48],100%
